# Screens (PubChem BioAssay)
# Tn6 DDE FP: disrupts Tn6 cyclic peptide binding to fibrin D-Dimer-E complex; inhibition, % at 8.3 µM; 0.21% of 370,000 active; AID 720509; P02675; Fibrin DD(E) TRITC-Tn6 fluorescence polarization displacement;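 active = inhibition above a per-campaign cutoff: mean of compounds within control limits plus 3 SD, cut at about 15% in these data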;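 note: 0% = median of all compound wells on the plate and 100% = blocking peptide control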
# Neddylation inh: blocks human cullin neddylation. P61081+Q13564. TR-FRET cullin neddylation, biochemical. calls only at 25 µM. 0.58% of 360,000 active; in the data active = inhibition above about 36%
# Target sequence (P61081 whole entry, looked up): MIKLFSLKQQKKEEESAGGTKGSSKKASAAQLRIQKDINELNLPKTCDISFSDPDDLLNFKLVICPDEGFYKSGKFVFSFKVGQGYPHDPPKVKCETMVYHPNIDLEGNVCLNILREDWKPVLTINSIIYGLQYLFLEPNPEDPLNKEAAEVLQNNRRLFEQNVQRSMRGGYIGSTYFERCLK
# Target sequence (Q13564 whole entry, looked up): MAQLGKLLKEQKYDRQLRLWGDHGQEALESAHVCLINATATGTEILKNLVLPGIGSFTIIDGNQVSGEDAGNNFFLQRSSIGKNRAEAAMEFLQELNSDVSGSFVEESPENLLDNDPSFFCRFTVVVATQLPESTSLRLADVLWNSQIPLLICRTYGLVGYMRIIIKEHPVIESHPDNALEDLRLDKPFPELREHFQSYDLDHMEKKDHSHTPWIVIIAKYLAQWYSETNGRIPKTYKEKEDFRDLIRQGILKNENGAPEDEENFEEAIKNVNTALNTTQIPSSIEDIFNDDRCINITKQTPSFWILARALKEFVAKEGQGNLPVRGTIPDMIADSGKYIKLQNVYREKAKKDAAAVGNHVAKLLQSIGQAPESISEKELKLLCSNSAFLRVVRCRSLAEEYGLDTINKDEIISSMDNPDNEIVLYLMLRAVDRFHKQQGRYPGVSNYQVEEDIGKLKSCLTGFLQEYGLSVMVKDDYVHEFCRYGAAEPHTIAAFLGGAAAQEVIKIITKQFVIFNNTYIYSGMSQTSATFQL
# MT1-MMP act inh: MT1-MMP (human) activation inhibition | HT1080 RFP-PRO-GFP cells, GFP/RFP ratio fluorescence, overnight; percent of plate control window, DMSO zero | 0.061% of 360,000 active | AID 651647 | GFP/RFP ratio change, % at 20 µM;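 active = GFP/RFP ratio change of at least 30% with cell ATP level not reduced by more than half and red fluorescence within 50% of control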
#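 Assay system: RFP-PRO-GFP reporter HT1080 cells; read-out basis: GFP/RFP fluorescence ratio; benchmarks: DMSO wells and RFP-L50D-GFP cells; doses: 20 µM single dose, 1% DMSO; schedule: overnight cell settling, then overnight compound exposure, 37 °C, 5% CO2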
# Tn7 DDE FP: disrupts Tn7 cyclic peptide binding to fibrin D-Dimer-E complex. FP displacement of FITC-Tn7 peptide from fibrin DD(E); 0% = median of compound wells per plate. P02675. inhibition, % at 8.3 µM. 0.13% of 370,000 active;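 active = inhibition above the mean of compounds falling within the control limits plus 3 SD of them, cut at about 14% in these data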;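 note: 0% = plate median of compound wells and 100% = 10 µM Aha-Tn7 peptide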
#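 Measure: % inhibition scaled between sample-field median and high-control FP; Test system: human fibrin DD(E); Quantity: 2 µM final DD(E) protein; Doses: one dose, 8.3 µM nominal; Schedule: compound with protein 10 min, then 3 h after probe, room temperature; Detection: fluorescence polarization; Medium: Tris buffer with calcium and detergent, pH 7.8.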
# KLK7 zymogen act: proKLK7 (human) activation, primary screen. purified proKLK7, EDANS-DABCYL substrate fluorescence; 100% is mature enzyme control, 0% vehicle. activation, % at 7 µM. 0.9% of 370,000 active. AID 652039;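 active = activation above the mean of all tested compounds plus 3 SD, computed per campaign excluding outliers beyond control limits, cut at about 13% in these data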
# SKN-1 inh: C. elegans SKN-1 inhibition; C. elegans VP596 Pgst-4::GFP/RFP ratio, acrylamide-induced, 24 h; inhibition, % at 21.8 µM; 0.49% of 360,000 active; AID 624304;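 active = interference check ratio from 0.5 to 1.5 plus GFP to RFP signal ratio inhibition reaching or exceeding a fixed threshold, cut at about 30% in these data, passing the limit was not always enough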
# KLK7 act conf: proKLK7 activation, confirmation | shares compounds with KLK7 zymogen act | purified proKLK7, EDANS-DABCYL substrate fluorescence; scaled: vehicle 0, mature enzyme 100 | activation, % at 7 µM | 68% of 3,200 active | AID 686949;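 active = activation, as change over the incubation, above the mean of all tested compounds plus 3 SD, cut at about 13% in these data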
# EDANS interfere: fluorescence interference counter-screen for KLK7 activators | activation, % at 7 µM | AID 686952 | EDANS-DABCYL substrate fluorescence interference, no enzyme, 4 h; solvent 0%, active enzyme control 100% | shares compounds with KLK7 zymogen act | 80% of 3,200 active;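 active = activation above the all-compound mean plus 3 SD, ignoring values outside control-based bounds, cut at about 4.8% in these data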;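 note: value is the 4 h activation minus the activation read at time zero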
# K7 EDANS ctr: EDANS fluorescence interference in dose response, no enzyme. 20% of 250 active. EC50, µM. shares compounds with KLK7 zymogen act. EDANS-DABCYL peptide fluorescence interference;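 active = compounds that raise the fluorescence signal in this interference counterscreen, with EC50 at or below 10 µM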;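 note: intact quenched peptide substrate alone read at 355 nm excitation and 520 nm emission; signal is fluorescence gain from T0 to T4 after four hours at room temperature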
# * marks the source's active call; other numbers are inactive results; i = inactive; . = not tested or not shown. An excerpt weighted towards active compounds, which were near 2.2% of everything screened.
SMILES,Tn6 DDE FP,Neddylation inh,MT1-MMP act inh,Tn7 DDE FP,KLK7 zymogen act,SKN-1 inh,KLK7 act conf,EDANS interfere,others
Cc1cc(=O)oc2cc(O)ccc12,2,.,-3,-7,99*,4,63*,64*,
O=C(OCC(=O)N1CCCc2ccccc21)c1cc(Cl)ccc1O,-6,i,0,-5,1,0,.,.,
CC1=CC(c2ccccc2)n2nnnc2N1 (stereo not drawn),3,i,-4,1,1,10,.,.,
CCOC(=O)Cc1c(C)c2ccc(N(CC)CC)cc2oc1=O,0,.,3,-5,76*,-3,-7,-26,
COc1ccccc1Oc1coc2c(CN3CCOCC3)c(O)ccc2c1=O,-2,.,-2,2,193*,5,68*,80*,
CCCCCCCCCC(=O)O,-2,i,3,0,-1,1,.,.,
Nc1ncc(-c2ccccc2)n1CC1CCCO1 (stereo not drawn),9,i,11,-3,0,11,.,.,
O=c1ccc2ccc(O)cc2o1,-8,i,-4,-7,51*,-12,64*,70*,
CC1CCN(CCCNC(=O)c2cc3c(s2)-c2ccccc2OC3)CC1,0,i,-1,-4,75*,14,74*,74*,
COc1cc(OC)cc(C(=O)N2CCN(C(=O)Cc3ccccc3)CC2)c1,-8,i,-3,-10,0,-2,.,.,
O=C1Cn2c(nc3ccccc32)-c2ccccc2N1,-6,i,6,-11,-15,-3,.,.,
COc1ccc(/C=N/NC(=O)c2nc(-c3ccccc3)n(-c3ccccc3)n2)cc1,-7,i,4,-5,0,10,.,.,
COCCNc1oc(-c2ccc(Cl)cc2)nc1C#N,-6,.,2,2,22*,0,13*,12*,
CC1=NCC(C)c2c1[nH]c1ccccc21 (stereo not drawn),-1,.,-12,2,30*,-22,20*,17*,
CCC(C)NC(=O)c1cn(CC)c2ccc(S(=O)(=O)N(C)C)cc2c1=O (stereo not drawn),0,i,8,-2,1,9,.,.,
N#Cc1cc(-c2ccccc2)oc1/N=C/c1ccccc1O,-6,.,-3,-2,0,6,.,.,
CC(=O)COc1ccc2cc(-c3ccccc3)c(=O)oc2c1,4,.,0,4,23*,11,57*,73*,
CC1=CC(c2ccccc2)n2nc(N3C(=O)c4ccccc4C3=O)nc2N1 (stereo not drawn),2,i,0,1,17*,9,8,8.0*,
Cc1cc(=O)oc2c3c(cc(OCC(=O)NCCCn4ccnc4)c12)OC(C)(C)CC3,12,.,-1,-1,29*,3,8,-8,
